Test results: ChEMBL document CHEMBL2176962, “Repositioning HIV-1 integrase inhibitors for cancer therapeutics: 1,6-naphthyridine-7-carboxamide as a promising scaffold with drug-like properties” (J Med Chem, 2012)

Key:
[1] = test system: HCT-116; assay: Cytotoxicity against p53 expressing human HCT116 cells incubated for 72 hrs by MTT assay; format: functional, cell-based; conditions: HCT-116, 72 h
Method in brief: (§1)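 Cells were kept in DMEM (MDA-MB-435, MCF7, LNCaP) or RPMI (HT29, HCT116) with 10% heat-inactivated FBS and 2 mM L-glutamine, subconfluent and in exponential growth. They were seeded, allowed to adhere overnight, then exposed continuously to compound (10 mM DMSO stock) for 72 h. MTT was added to 0.3 mg/mL final for 3–4 h at 37 °C, formazan was dissolved in DMSO, and absorbance was read at 570 nm. Runs were in triplicate; IC50 came from log concentration versus percent cell kill.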

[2] = Toxicity against human C8166 cells incubated for 72 hrs by MTT assay; format: cell-based
Method in brief: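 C8166 cells were seeded with serial compound dilutions in triplicate and incubated at 37 °C, 5% CO2 for 72 h. MTT (5 mg/mL in PBS) was added for 4 h, and formazan was dissolved in 50% DMF-20% SDS. Absorbance was read at 595/630 nm. CC50 was taken from the dose-response curve.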

[3] = target: Proto-oncogene tyrosine-protein kinase Src (Homo sapiens) (UniProt P12931); assay: Inhibition of SRC at 10 uM incubated for 60 mins using poly(Glu,Tyr)4:1 substrate and 10 uM ATP by ELISA
Sequence of Proto-oncogene tyrosine-protein kinase Src (Homo sapiens) (P12931 2-536 limits assumed): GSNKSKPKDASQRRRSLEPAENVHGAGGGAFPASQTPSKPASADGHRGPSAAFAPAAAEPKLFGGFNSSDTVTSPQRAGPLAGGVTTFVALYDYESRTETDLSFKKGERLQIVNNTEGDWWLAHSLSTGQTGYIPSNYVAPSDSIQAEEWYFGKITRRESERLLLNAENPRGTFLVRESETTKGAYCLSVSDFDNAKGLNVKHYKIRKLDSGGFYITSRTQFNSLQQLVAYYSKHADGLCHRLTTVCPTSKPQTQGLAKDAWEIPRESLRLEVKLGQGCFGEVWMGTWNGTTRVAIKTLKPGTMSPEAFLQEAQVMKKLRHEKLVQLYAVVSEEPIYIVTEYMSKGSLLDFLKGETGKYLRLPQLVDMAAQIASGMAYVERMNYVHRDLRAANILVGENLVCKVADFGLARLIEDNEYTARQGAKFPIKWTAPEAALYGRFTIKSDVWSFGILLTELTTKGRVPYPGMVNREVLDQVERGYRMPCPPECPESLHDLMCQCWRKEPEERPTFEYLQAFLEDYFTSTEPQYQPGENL
Method in brief: (§2)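 ELISA with Poly(Glu,Tyr)4:1 (20 μg/mL) precoated as substrate and 10 μM ATP, in 50 mM HEPES pH 7.4, 20 mM MgCl2, 0.1 mM MnCl2, 0.2 mM Na3VO4, 1 mM DTT. Compound was tested at 10 μM, in duplicate. Kinase reaction ran 60 min at 37 °C. Phosphotyrosine was detected with PY99 and HRP anti-mouse IgG, developed with o-phenylenediamine/H2O2, stopped with H2SO4 and read at 492 nm. Inhibition = [1 − A492 treated/A492 control] × 100%. References: lapatinib (ErbB2) and PP2 (Src), each at 10 μM.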

[4] = test system: MDA-MB-435; assay: Cytotoxicity against human MDA-MB-435 cells incubated for 72 hrs by MTT assay; format: functional, cell-based; conditions: MDA-MB-435, 72 h; method in brief: as §1
[5] = test system: HCT-116; assay: Cytotoxicity against p53 deficient human HCT116 cells incubated for 72 hrs by MTT assay; format: functional, cell-based; conditions: HCT-116, 72 h; method in brief: as §1
[6] = target: Receptor tyrosine-protein kinase erbB-2 (Homo sapiens) (UniProt P04626); assay: Inhibition of ErbB2 at 10 uM incubated for 60 mins using poly(Glu,Tyr)4:1 substrate and 10 uM ATP by ELISA; method in brief: as §2
Sequence of Receptor tyrosine-protein kinase erbB-2 (Homo sapiens) (P04626 whole entry): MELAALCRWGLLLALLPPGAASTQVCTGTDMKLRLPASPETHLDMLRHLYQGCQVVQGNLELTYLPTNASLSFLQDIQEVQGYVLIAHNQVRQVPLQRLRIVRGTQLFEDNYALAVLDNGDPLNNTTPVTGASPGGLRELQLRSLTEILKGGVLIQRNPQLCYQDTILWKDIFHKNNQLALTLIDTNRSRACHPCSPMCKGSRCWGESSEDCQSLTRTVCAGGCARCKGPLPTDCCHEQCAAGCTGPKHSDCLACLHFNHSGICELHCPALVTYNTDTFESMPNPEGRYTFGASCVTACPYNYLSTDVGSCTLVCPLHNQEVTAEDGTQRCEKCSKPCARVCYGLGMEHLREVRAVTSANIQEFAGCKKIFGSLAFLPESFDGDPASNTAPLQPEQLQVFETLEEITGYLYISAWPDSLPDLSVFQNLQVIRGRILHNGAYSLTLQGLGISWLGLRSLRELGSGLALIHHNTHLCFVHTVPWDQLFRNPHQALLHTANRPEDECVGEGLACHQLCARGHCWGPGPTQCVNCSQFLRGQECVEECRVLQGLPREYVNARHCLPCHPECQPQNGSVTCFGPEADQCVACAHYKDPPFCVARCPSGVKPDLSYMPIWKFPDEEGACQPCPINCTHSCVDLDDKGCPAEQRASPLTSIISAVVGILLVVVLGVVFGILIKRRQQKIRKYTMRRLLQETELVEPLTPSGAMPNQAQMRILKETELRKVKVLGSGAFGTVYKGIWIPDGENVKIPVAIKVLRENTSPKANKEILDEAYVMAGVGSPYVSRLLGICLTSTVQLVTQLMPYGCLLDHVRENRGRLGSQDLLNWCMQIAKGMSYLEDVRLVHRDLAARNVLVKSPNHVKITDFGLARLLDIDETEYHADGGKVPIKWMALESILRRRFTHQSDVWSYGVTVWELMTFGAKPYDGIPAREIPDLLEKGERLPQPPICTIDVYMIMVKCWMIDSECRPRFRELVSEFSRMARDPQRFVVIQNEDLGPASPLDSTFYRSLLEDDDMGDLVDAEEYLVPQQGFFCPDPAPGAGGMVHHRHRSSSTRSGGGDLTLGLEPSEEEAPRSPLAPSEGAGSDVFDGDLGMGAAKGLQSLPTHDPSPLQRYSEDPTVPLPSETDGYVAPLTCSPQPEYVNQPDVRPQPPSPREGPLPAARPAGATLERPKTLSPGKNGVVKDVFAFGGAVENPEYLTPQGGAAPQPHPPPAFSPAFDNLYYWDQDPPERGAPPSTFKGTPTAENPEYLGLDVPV

[7] = test system: MCF7; assay: Cytotoxicity against human MCF7 cells incubated for 72 hrs by MTT assay; format: functional, cell-based; conditions: MCF7, 72 h; method in brief: as §1
[8] = target: T1, Human immunodeficiency virus type 1 integrase (Human immunodeficiency virus 1, UniProt Q7ZJM1); assay: Inhibition of HIV1 integrase 3'-processing activity using [32P]-labeled linear oligonucleotide substrate
T1 sequence (Q7ZJM1 whole entry): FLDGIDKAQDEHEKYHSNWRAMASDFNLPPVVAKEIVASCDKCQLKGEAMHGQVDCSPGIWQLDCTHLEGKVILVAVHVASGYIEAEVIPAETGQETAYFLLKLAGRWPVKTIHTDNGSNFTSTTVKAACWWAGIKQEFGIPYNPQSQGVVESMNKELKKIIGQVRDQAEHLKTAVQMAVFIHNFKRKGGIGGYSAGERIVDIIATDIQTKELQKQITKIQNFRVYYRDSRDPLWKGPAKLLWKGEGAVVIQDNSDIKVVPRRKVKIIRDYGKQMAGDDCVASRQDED

[9] = Therapeutic index, ratio of CC50 for human C8166 cells to EC50 for HIV1 3B; format: cell-based; conditions: read-out: Ratio CC50/EC50
Method in brief: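 Therapeutic index was calculated as the C8166 MTT CC50 divided by the HIV-1 IIIB syncytium-reduction EC50.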

[10] = test system: Human immunodeficiency virus 1; assay: Antiviral activity against HIV1 3B infected in human C8166 cells assessed as reduction in virus-induced cytopathogenicity measured after 3 days by syncytium reduction assay; format: functional, organism-based; conditions: Human immunodeficiency virus 1, 3B, C8166, 72 h
Method in brief: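 C8166 cells (4 × 10⁵ mL⁻¹), grown in RPMI-1640 with 10% heat-inactivated FCS and kept in log phase, infected with HIV-1 IIIB at MOI 0.06 in the presence of serial compound dilutions. AZT served as positive control. After 3 days, syncytia were counted by inverted microscope. EC50 was derived from percent inhibition of syncytium number relative to infected control.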

[11] = target: T1, Human immunodeficiency virus type 1 integrase; assay: Inhibition of HIV1 integrase strand transfer activity using [32P]-labeled linear oligonucleotide substrate
[12] = test system: HT-29; assay: Cytotoxicity against human HT-29 cells incubated for 72 hrs by MTT assay; format: functional, cell-based; conditions: HT-29, 72 h; method in brief: as §1
[13] = test system: SK-BR-3; assay: Cytotoxicity against human SKBR3 cells incubated for 72 hrs by MTT assay; format: functional, cell-based; conditions: SK-BR-3, 72 h
[14] = test system: LNCaP; assay: Cytotoxicity against human LNCAP cells incubated for 72 hrs by MTT assay; format: functional, cell-based; method in brief: as §1
[15] = target: Vascular endothelial growth factor receptor 2 (Homo sapiens) (UniProt P35968); conditions: at 10 µM
Sequence of Vascular endothelial growth factor receptor 2 (Homo sapiens) (P35968 whole entry): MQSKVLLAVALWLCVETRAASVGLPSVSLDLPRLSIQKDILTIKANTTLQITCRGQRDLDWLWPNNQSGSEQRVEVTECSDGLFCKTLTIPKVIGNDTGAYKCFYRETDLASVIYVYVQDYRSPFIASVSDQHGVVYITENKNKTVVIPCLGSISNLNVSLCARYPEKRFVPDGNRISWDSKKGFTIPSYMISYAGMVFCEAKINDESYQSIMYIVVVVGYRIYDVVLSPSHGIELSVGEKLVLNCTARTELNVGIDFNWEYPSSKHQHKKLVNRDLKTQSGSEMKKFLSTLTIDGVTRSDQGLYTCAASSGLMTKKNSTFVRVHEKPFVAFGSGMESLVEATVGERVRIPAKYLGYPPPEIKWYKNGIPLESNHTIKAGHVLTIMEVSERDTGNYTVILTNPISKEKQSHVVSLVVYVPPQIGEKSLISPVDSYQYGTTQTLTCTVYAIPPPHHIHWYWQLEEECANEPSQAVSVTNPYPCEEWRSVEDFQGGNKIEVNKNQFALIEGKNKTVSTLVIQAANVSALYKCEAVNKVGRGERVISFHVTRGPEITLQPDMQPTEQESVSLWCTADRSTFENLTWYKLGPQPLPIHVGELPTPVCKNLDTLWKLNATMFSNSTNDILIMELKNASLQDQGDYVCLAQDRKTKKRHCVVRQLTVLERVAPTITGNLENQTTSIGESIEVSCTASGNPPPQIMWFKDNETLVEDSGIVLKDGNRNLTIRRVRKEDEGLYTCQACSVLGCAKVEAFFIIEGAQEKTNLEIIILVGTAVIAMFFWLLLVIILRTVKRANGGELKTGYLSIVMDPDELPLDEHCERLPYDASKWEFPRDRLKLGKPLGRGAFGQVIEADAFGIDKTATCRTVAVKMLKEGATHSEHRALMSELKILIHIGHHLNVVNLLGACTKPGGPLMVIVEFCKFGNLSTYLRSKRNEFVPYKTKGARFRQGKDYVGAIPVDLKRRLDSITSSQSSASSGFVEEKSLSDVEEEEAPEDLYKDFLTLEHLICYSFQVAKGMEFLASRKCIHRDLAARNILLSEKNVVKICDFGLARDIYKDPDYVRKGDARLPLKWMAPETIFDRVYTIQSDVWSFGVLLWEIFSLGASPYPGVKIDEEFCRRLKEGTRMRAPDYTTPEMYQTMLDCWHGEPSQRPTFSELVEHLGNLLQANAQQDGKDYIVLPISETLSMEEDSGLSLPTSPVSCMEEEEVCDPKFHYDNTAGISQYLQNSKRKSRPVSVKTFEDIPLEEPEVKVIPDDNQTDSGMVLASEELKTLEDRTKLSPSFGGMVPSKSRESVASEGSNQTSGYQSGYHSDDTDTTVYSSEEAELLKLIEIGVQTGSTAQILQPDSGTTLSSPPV

Compound	IC50 [1]	CC50 at 72 h [2]	inhibition [3]	IC50 [4]	IC50 [5]	inhibition [6]	IC50 [7]	IC50 [8]	selectivity ratio [9]	EC50 [10]	IC50 [11]	IC50 [12]	IC50 [13]	IC50 [14]	inhibition [15]
O=C(NCc1ccc(F)cc1)c1nc(N2CCCCS2(=O)=O)c2cccnc2c1O	2 µM	132 µM	13%	6 µM	2 µM	8%	2 µM	11 µM	26400	0.005 µM	0.3 µM				
CS(=O)(=O)NCCCN(c1nc(C(=O)NCc2ccc(F)cc2)c(O)c2ncccc12)S(C)(=O)=O	15 µM	64 µM		> 20 µM	7 µM		> 20 µM	34 µM	21300	0.003 µM	0.7 µM				
Cc1ccc(S(=O)(=O)Oc2c(C(=O)NCc3ccc(F)cc3)nc(Br)c3cccnc23)cc1	> 20 µM	31 µM		> 20 µM	> 20 µM			> 111 µM	6.2	5.01 µM	31 µM				
CS(=O)(=O)NCCCCCCN(c1nc(C(=O)NCc2ccc(F)cc2)c(O)c2ncccc12)S(C)(=O)=O	3 µM	37 µM		20 µM	4 µM		7 µM	11 µM	18500	0.002 µM	0.7 µM				
O=C(NCc1ccc(F)cc1)c1nc(Br)c2cccnc2c1NCCO	> 20 µM	232 µM		> 20 µM	> 20 µM			> 100 µM	4.8	48.9 µM	69 µM				
Nc1ccc(Nc2c(C(=O)NCc3ccc(F)cc3)nc(Br)c3cccnc23)cc1	10 µM		7%	7 µM	7 µM	1%	4 µM					> 10 µM	4 µM	7 µM	8%
NCCCNc1c(C(=O)NCc2ccc(F)cc2)ncc2cccnc12	> 10 µM		15%	16 µM	> 10 µM		> 10 µM					> 10 µM	> 10 µM	> 10 µM	10%
CS(=O)(=O)Oc1c(C(=O)NCc2ccc(F)cc2)nc(Br)c2cccnc12	> 20 µM	48 µM		> 20 µM	> 20 µM			> 111 µM	4	11.8 µM	13 µM				
CN(C)CCCNc1c(C(=O)NCc2ccc(F)cc2)nc(Br)c2cccnc12	> 10 µM		17%	7 µM	> 10 µM		7 µM					6 µM	1 µM	8 µM	0%
O=C(NCc1ccc(F)cc1)c1nc(NCCc2c[nH]c3ccccc23)c2cccnc2c1O		42 µM		13 µM			12 µM	14 µM	114	0.368 µM	1 µM				
O=C(NCc1ccc(F)cc1)c1nc(Br)c2cccnc2c1N1CCNCC1	> 10 µM		29%	8 µM	> 10 µM		7 µM					10 µM	6 µM	4.5 µM	4%
O=CNCCCCCCNc1nc(C(=O)NCc2ccc(F)cc2)c(O)c2ncccc12	4 µM	199 µM	23%	16 µM	6 µM	11%	19 µM	6 µM	7370	0.027 µM	0.2 µM				
